From ChEMBL document CHEMBL4689842, “EUbOPEN Chemogenomics Library wave 1” (2021)

Test system: U2OS
Assay: Multiplex assay against U2OS
Assay type: toxicity, cell-based
Conditions: human
In short: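 Hoechst33342, BioTracker Green Microtubule Cytoskeleton Dye, MitoTracker Red and Annexin V Alexa Fluor 680 were added to live cells at seeding, and imaging on a CQ1 microscope at 37°C and 5% CO2 followed compound addition. Gating by CellPathfinder machine learning separated cells into Hoechst high-intensity objects or normal cells, then normal cells into healthy, pyknosed or fragmented nuclei, then pyknosed cells into mitotic or apoptotic. Per cents of healthy-nucleus cells are reported for the tubulin, mitochondrial-mass and membrane-permeability phenotypes.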

[1] = 12 h, 1 µM, compound concentration 1 uM, replicate 1
[2] = 12 h, 1 µM, compound concentration 1 uM, replicate 2
[3] = 12 h, 10 µM, compound concentration 10 uM, replicate 1
[4] = 12 h, 10 µM, compound concentration 10 uM, replicate 2
[5] = 24 h, 1 µM, compound concentration 1 uM, replicate 1
[6] = 24 h, 1 µM, compound concentration 1 uM, replicate 2
[7] = 24 h, 10 µM, compound concentration 10 uM, replicate 1
[8] = 24 h, 10 µM, compound concentration 10 uM, replicate 2
[9] = 48 h, 1 µM, compound concentration 1 uM, replicate 1
[10] = 48 h, 1 µM, compound concentration 1 uM, replicate 2
[11] = 48 h, 10 µM, compound concentration 10 uM, replicate 1
[12] = 48 h, 10 µM, compound concentration 10 uM, replicate 2

O=C1NCN(c2ccccc2)C12CCN(CCCOc1ccc(F)cc1)CC2 [SPIRAMIDE] was tested, and the “Population Apoptotic (%)” value [1] was 22%, the “Population Fragmented Nuclei (%)” value [1] was 16% and the “Population Healthy Nuclei (%)” value [1] was 77%. For the same molecule, the “Population Hoechst High Intensity Objects (%)” value [1] was 6%, the “Population Membrane Permeable-Phenotype (%)” value [1] was 1% and the “Population Mitochondria Different-Phenotype (%)” value [1] was 9%. The “Population Mitotic Cells (%)” value [1] was 77%, the “Population Normal (%)” value [1] was 93% and the “Population Pyknosed Nuclei (%)” value [1] was 6%. The “Population Tubulin-Different-Phenotype (%)” value [1] was 10%, the “Total Cell Count” value [1] was 210 and the “Population Apoptotic (%)” value [2] was 0%. For the same molecule, the “Population Fragmented Nuclei (%)” value [2] was 10%, the “Population Healthy Nuclei (%)” value [2] was 88% and the “Population Hoechst High Intensity Objects (%)” value [2] was 7%. The “Population Membrane Permeable-Phenotype (%)” value [2] was 0%, the “Population Mitochondria Different-Phenotype (%)” value [2] was 10% and the “Population Mitotic Cells (%)” value [2] was 100%. The “Population Normal (%)” value [2] was 92%, the “Population Pyknosed Nuclei (%)” value [2] was 1% and the “Population Tubulin-Different-Phenotype (%)” value [2] was 6%. The “Total Cell Count” value [2] was 74, the “Population Apoptotic (%)” value [3] was 36% and the “Population Fragmented Nuclei (%)” value [3] was 16%. For the same molecule, the “Population Healthy Nuclei (%)” value [3] was 51%, the “Population Hoechst High Intensity Objects (%)” value [3] was 10% and the “Population Membrane Permeable-Phenotype (%)” value [3] was 4%. For the same molecule, the “Population Mitochondria Different-Phenotype (%)” value [3] was 74%, the “Population Mitotic Cells (%)” value [3] was 63% and the “Population Normal (%)” value [3] was 90%. For the same molecule, the “Population Pyknosed Nuclei (%)” value [3] was 31%, the “Population Tubulin-Different-Phenotype (%)” value [3] was 50% and the “Total Cell Count” value [3] was 145. The “Population Apoptotic (%)” value [4] was 50%, the “Population Fragmented Nuclei (%)” value [4] was 3% and the “Population Healthy Nuclei (%)” value [4] was 88%. For the same molecule, the “Population Hoechst High Intensity Objects (%)” value [4] was 8%, the “Population Membrane Permeable-Phenotype (%)” value [4] was 2% and the “Population Mitochondria Different-Phenotype (%)” value [4] was 27%. The “Population Mitotic Cells (%)” value [4] was 50%, the “Population Normal (%)” value [4] was 91% and the “Population Pyknosed Nuclei (%)” value [4] was 7%. For the same molecule, the “Population Tubulin-Different-Phenotype (%)” value [4] was 12%, the “Total Cell Count” value [4] was 91 and the “Population Apoptotic (%)” value [5] was 27%. The “Population Fragmented Nuclei (%)” value [5] was 8%, the “Population Healthy Nuclei (%)” value [5] was 80% and the “Population Hoechst High Intensity Objects (%)” value [5] was 7%. The “Population Membrane Permeable-Phenotype (%)” value [5] was 0%, the “Population Mitochondria Different-Phenotype (%)” value [5] was 5% and the “Population Mitotic Cells (%)” value [5] was 72%. For the same molecule, the “Population Normal (%)” value [5] was 92%, the “Population Pyknosed Nuclei (%)” value [5] was 11% and the “Total Cell Count” value [5] was 229. For the same molecule, the “Population Apoptotic (%)” value [6] was 0%, the “Population Fragmented Nuclei (%)” value [6] was 7% and the “Population Healthy Nuclei (%)” value [6] was 89%. The “Population Hoechst High Intensity Objects (%)” value [6] was 6%, the “Population Membrane Permeable-Phenotype (%)” value [6] was 2% and the “Population Mitochondria Different-Phenotype (%)” value [6] was 7%. For the same molecule, the “Population Mitotic Cells (%)” value [6] was 100%, the “Population Normal (%)” value [6] was 93% and the “Population Pyknosed Nuclei (%)” value [6] was 3%. The “Population Tubulin-Different-Phenotype (%)” value [6] was 7%, the “Total Cell Count” value [6] was 76 and the “Population Apoptotic (%)” value [7] was 41%. For the same molecule, the “Population Fragmented Nuclei (%)” value [7] was 18%, the “Population Healthy Nuclei (%)” value [7] was 32% and the “Population Hoechst High Intensity Objects (%)” value [7] was 8%. The “Population Membrane Permeable-Phenotype (%)” value [7] was 10%, the “Population Mitochondria Different-Phenotype (%)” value [7] was 71% and the “Population Mitotic Cells (%)” value [7] was 58%. For the same molecule, the “Population Normal (%)” value [7] was 91%, the “Population Pyknosed Nuclei (%)” value [7] was 48% and the “Population Tubulin-Different-Phenotype (%)” value [7] was 31%. For the same molecule, the “Total Cell Count” value [7] was 173, the “Population Apoptotic (%)” value [8] was 27% and the “Population Fragmented Nuclei (%)” value [8] was 3%. For the same molecule, the “Population Healthy Nuclei (%)” value [8] was 78%, the “Population Hoechst High Intensity Objects (%)” value [8] was 6% and the “Population Membrane Permeable-Phenotype (%)” value [8] was 2%. For the same molecule, the “Population Mitochondria Different-Phenotype (%)” value [8] was 21%, the “Population Mitotic Cells (%)” value [8] was 72% and the “Population Normal (%)” value [8] was 93%. For the same molecule, the “Population Pyknosed Nuclei (%)” value [8] was 18%, the “Population Tubulin-Different-Phenotype (%)” value [8] was 10% and the “Total Cell Count” value [8] was 118. For the same molecule, the “Population Apoptotic (%)” value [9] was 25%, the “Population Fragmented Nuclei (%)” value [9] was 9% and the “Population Healthy Nuclei (%)” value [9] was 85%. For the same molecule, the “Population Hoechst High Intensity Objects (%)” value [9] was 4%, the “Population Membrane Permeable-Phenotype (%)” value [9] was 1% and the “Population Mitochondria Different-Phenotype (%)” value [9] was 12%. For the same molecule, the “Population Mitotic Cells (%)” value [9] was 75%, the “Population Normal (%)” value [9] was 95% and the “Population Pyknosed Nuclei (%)” value [9] was 4%. For the same molecule, the “Population Tubulin-Different-Phenotype (%)” value [9] was 8%, the “Total Cell Count” value [9] was 288 and the “Population Apoptotic (%)” value [10] was 16%. The “Population Fragmented Nuclei (%)” value [10] was 8%, the “Population Healthy Nuclei (%)” value [10] was 84% and the “Population Hoechst High Intensity Objects (%)” value [10] was 1%. The “Population Membrane Permeable-Phenotype (%)” value [10] was 0%, the “Population Mitochondria Different-Phenotype (%)” value [10] was 10% and the “Population Mitotic Cells (%)” value [10] was 83%. The “Population Normal (%)” value [10] was 98%, the “Population Pyknosed Nuclei (%)” value [10] was 6% and the “Population Tubulin-Different-Phenotype (%)” value [10] was 9%. For the same molecule, the “Total Cell Count” value [10] was 106, the “Population Apoptotic (%)” value [11] was 67% and the “Population Fragmented Nuclei (%)” value [11] was 32%. For the same molecule, the “Population Healthy Nuclei (%)” value [11] was 21%, the “Population Hoechst High Intensity Objects (%)” value [11] was 12% and the “Population Membrane Permeable-Phenotype (%)” value [11] was 12%. For the same molecule, the “Population Mitochondria Different-Phenotype (%)” value [11] was 58%, the “Population Mitotic Cells (%)” value [11] was 32% and the “Population Normal (%)” value [11] was 87%. The “Population Pyknosed Nuclei (%)” value [11] was 45%, the “Population Tubulin-Different-Phenotype (%)” value [11] was 28% and the “Total Cell Count” value [11] was 265. The “Population Apoptotic (%)” value [12] was 16%, the “Population Fragmented Nuclei (%)” value [12] was 13% and the “Population Healthy Nuclei (%)” value [12] was 78%. The “Population Hoechst High Intensity Objects (%)” value [12] was 9%, the “Population Membrane Permeable-Phenotype (%)” value [12] was 11% and the “Population Mitochondria Different-Phenotype (%)” value [12] was 16%. The “Population Mitotic Cells (%)” value [12] was 83%, the “Population Normal (%)” value [12] was 90% and the “Population Pyknosed Nuclei (%)” value [12] was 7%. For the same molecule, the “Population Tubulin-Different-Phenotype (%)” value [12] was 18% and the “Total Cell Count” value [12] was 182.
